We go through two compounds from publication PMC2920599 (Journal of medicinal chemistry, 2010).

A word on the CC50: it is the concentration at which the toxic effect on the cells reaches its halfway point. A higher CC50 goes with better tolerance by the cells. One may read the GI50 as the concentration that inhibits growth by half.

The test system of data set [1] is full NCI 60 cell panel. To be noted: for TGI MG-MID (mean TGI): calculated panel mean, 48 h exposure.
The subject of the next data set is p21. Nature of the data set: Western blotting of p21 in MCF-7 cells. To be noted: 5 μM, 24 h. In kind it is cell-based, human. (A western blot detects proteins with antibodies after separation by electrophoresis.)
Data set [2] has as its system MCF-7 breast cancer cells. Put plainly: Growth and death of MCF-7 cells. The data set is classed as cell-based, human. To be noted: 200 nM, viable cells counted daily. The method in brief: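 MCF-7 cells grown in RPMI 1640 with 10% FBS and 2 mM L-glutamine at 37°C, 5% CO2. Plated at 2×10^4 cells/cm2; compound added 24 h later from 10 mmol/L DMSO working solutions, with DMSO-only controls. Cells harvested with 0.11% trypsin/0.02% EDTA and counted; viability by trypan blue exclusion. Treated vs control compared by Student t-test, P<0.05.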

Another data set concerns Leukemia. Nature of the data set: NCI 60 cell panel, five-concentration assay, leukemia subpanel. In kind it is cell-based. To be noted: total growth inhibition; 48 h exposure.
The subject of a further data set is Ovarian. Put plainly: NCI 60 cell panel, five-concentration assay, ovarian subpanel. The data set is classed as cell-based. To be noted: total growth inhibition; 48 h exposure.
For the next data set, the system named is ERK1/2. Put plainly: Western blotting of ERK1/2 phosphorylation in MCF-7 cells. The data set is classed as cell-based, human. To be noted: 5 μM, 20 h. A digest of the protocol:
(§1)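 MCF-7 cells treated 20 h, then collected in 20 mM HEPES pH 7.5 with 5 mM DTT, 2 mM EDTA, 0.1% CHAPS, 0.1% Triton X-100 and protease inhibitors, and freeze-thawed twice. Extracts run on SDS-PAGE at 80 μg protein/lane and immunoblotted for total and phosphorylated ERK1/2 and Akt, p53, p21 and β-actin. Blots representative of at least three experiments.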

In the next data set the test system is Breast. Nature of the data set: NCI 60 cell panel, five-concentration assay, breast subpanel. In kind it is cell-based. To be noted: total growth inhibition; 48 h exposure.
The next data set deals with Melanoma. Nature of the data set: NCI 60 cell panel, five-concentration assay, melanoma subpanel. In kind it is cell-based. To be noted: total growth inhibition; 48 h exposure.
The next data set deals with Colon. Nature of the data set: NCI 60 cell panel, five-concentration assay, colon subpanel. The data set is classed as cell-based. To be noted: total growth inhibition; 48 h exposure.
The next data set relates to Akt. Put plainly: Western blotting of Akt phosphorylation in MCF-7 cells. To be noted: 5 μM, 20 h. In kind it is cell-based, human. The method in brief: as §1
The test system of a further data set is p53. Put plainly: Western blotting of p53 in MCF-7 cells. The data set is classed as cell-based, human. To be noted: 5 μM.
The subject of another data set is Renal. Nature of the data set: NCI 60 cell panel, five-concentration assay, renal subpanel. The data set is classed as cell-based. To be noted: total growth inhibition; 48 h exposure.
A further data set deals with CNS. Nature of the data set: NCI 60 cell panel, five-concentration assay, CNS subpanel. In kind it is cell-based. To be noted: total growth inhibition; 48 h exposure.
For the next data set, the system named is MCF-7 cells. Nature of the data set: Cell cycle analysis of MCF-7 cells by flow cytometry. In kind it is cell-based, human. To be noted: 200 nM, 24 and 48 h. A general note: In flow cytometry, cells or beads pass a laser one at a time.
Another data set relates to NSCLC. Put plainly: NCI 60 cell panel, five-concentration assay, NSCLC subpanel. In kind it is cell-based. To be noted: total growth inhibition; 48 h exposure.
Another data set has as its system Bax. Nature of the data set: Bax content in MCF-7 cells. In kind it is cell-based, human. A digest of the protocol:
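MCF-7 cells seeded at 1×10^4 cells/cm2 on glass coverslips and treated. Then fixed in 3% p-formaldehyde, washed with 0.1 M glycine in PBS, and permeabilised in 70% ice-cold ethanol. Stained 1 h at room temperature with mouse monoclonal anti-Bax, then FITC anti-mouse IgG for 1 h, with propidium iodide for nuclei. Confocal imaging used sequential 488 and 568 nm excitation; image representative of three experiments.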

Data set [3] concerns full NCI 60 cell panel. Nature of the data set: cells. To be noted: Homo sapiens, 48 h, read-out: GI50 MG-MID (mean GI50).
The next data set deals with Prostate. Put plainly: NCI 60 cell panel, five-concentration assay, prostate subpanel. The data set is classed as cell-based. To be noted: total growth inhibition; 48 h exposure.

Where a name gives a salt, the structure may show the parent alone.

Consider `COc1cc2c(/C=C3/C(=O)Nc4cc(Cl)ccc43)c(Cl)n(C)c2cc1C` [Compound 12], for which, in the data set on full NCI 60 cell panel [1], the CC50 was 49 µM and the “TGI MG-MID (mean TGI)” value is 3.80 µM. In addition, the “increase of p21 (densitometry)” value in the data set with p21 is “about 90%”. Moreover, the “effect on MCF-7 cell growth (total cell number)” value in data set [2] was “blocked MCF-7 cell growth within 48 h”. In addition, the “TGI Leukemia” value in the data set with Leukemia turned out to be 1.74 µM. The “TGI Ovarian” value with Ovarian is 2.34 µM. In addition, the ERK phosphorylation entry in the data set on ERK1/2 is given as “decreased ERK phosphorylation”. The “TGI Breast” value in the data set with Breast turned out to be 5.62 µM. In addition, in the data set on Melanoma, the “TGI Melanoma” value is 7.08 µM. Moreover, the “TGI Colon” value in the data set with Colon is 0.95 µM. The Akt phosphorylation result with Akt is listed as “only slightly decreased”. In the data set on p53 (20 h), the p53 expression result is “caused a p53 increase”. Also, in the data set on p53 (24 h), the “induction of p53 (densitometry)” value is recorded as “threefold induction of p53”. Besides, the “TGI Renal” value in the data set on Renal worked out at 15.85 µM. Besides, the “TGI CNS” value in the data set with CNS turned out to be 1.20 µM. Moreover, in the data set on MCF-7 cells, the “cell cycle distribution: G2/M phase” value is on record as “marked accumulation of MCF-7 cells in the G2/M phase” and the “sub-G1 peak (apoptotic cells)” value was “a notable cell population was observed in a sub-G1-peak”. Also, the “TGI NSCLC” value in the data set on NSCLC came out at 11.48 µM. In addition, the “cellular Bax by immunofluorescence microscopy” value in the data set on Bax (5 μM, 24 h) is reported as “considerable Bax accumulation”. Moreover, the “increase of Bax, densitometric analysis of Western blotting” value with Bax (n=3, data not shown) was 2.8 times.
Regarding `CC[C@]1(O)C[C@H]2CN(CCc3c([nH]c4ccccc34)[C@@](C(=O)OC)(c3cc4c(cc3OC)N(C=O)[C@H]3[C@@](O)(C(=O)OC)[C@H](OC(C)=O)[C@]5(CC)C=CCN6CC[C@]43[C@@H]65)C2)C1` [Vincristine sulfate, reference compound], in the data set with full NCI 60 cell panel [1], the “TGI MG-MID (mean TGI)” value was 10.00 µM. Also, the “TGI Leukemia” value in the data set on Leukemia was 15.85 µM. For the same compound, in the data set with Ovarian, the “TGI Ovarian” value was determined as 19.95 µM. The “TGI Breast” value in the data set on Breast stood at 7.94 µM. Further, the “TGI Melanoma” value in the data set with Melanoma stood at 7.94 µM. The “TGI Colon” value with Colon stood at 3.98 µM. The GI50 in the data set on full NCI 60 cell panel [3] worked out at 200 nM. Also, the “TGI Prostate” value with Prostate amounted to 6.31 µM. The “TGI Renal” value with Renal is 19.95 µM. In the data set with CNS, the “TGI CNS” value was found to be 6.31 µM. In addition, the “TGI NSCLC” value in the data set with NSCLC came out at 15.85 µM.
